Compound activity from PubChem BioAssay.
APJ antag = antagonists of human APJ apelin receptor. P35414. CHO-K1 APJ beta-arrestin complementation, luminescence. 0.32% of 330,000 active. AID 2521. inhibition, % at 20 µM;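 active = inhibition above about 40% at 20 µM, limit read from the data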;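 note: cells challenged with 10 nM apelin-13 agonist together with compound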
CXCR6 block = CXCR6 (human) receptor inhibition; O00574; CHO-K1 PathHunter CXCR6 beta-arrestin, luminescence; inhibition, % at 20 µM; 0.36% of 360,000 active; AID 602244; in the data active = inhibition above about 34%, passing the limit was not always enough;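 note: antagonist mode with CXCL16 agonist at 10 nM final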
Target sequence (O00574 whole entry, looked up): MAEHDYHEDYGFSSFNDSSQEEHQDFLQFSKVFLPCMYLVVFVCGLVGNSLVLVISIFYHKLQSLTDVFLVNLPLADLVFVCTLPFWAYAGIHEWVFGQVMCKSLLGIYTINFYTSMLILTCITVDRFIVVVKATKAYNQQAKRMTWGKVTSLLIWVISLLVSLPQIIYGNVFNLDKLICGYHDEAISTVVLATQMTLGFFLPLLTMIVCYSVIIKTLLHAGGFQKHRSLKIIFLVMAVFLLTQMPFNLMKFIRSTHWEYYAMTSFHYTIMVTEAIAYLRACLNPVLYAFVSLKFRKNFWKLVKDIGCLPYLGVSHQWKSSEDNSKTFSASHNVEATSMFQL
EBI2 antag = antagonists of human EBI2 receptor; EBI2 beta-arrestin recruitment, luminescence, 7a,25-OHC stimulated; inhibition, % at 5 µM; 0.81% of 360,000 active; AID 651636; in the data active = inhibition above about 38%;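 note: enzyme fragment complementation signal reports receptor beta-arrestin coupling in cells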
APJ agonist = activates the human apelin receptor APJ; CHO-K1 APJ PathHunter beta-arrestin, luminescence; 0% DMSO wells, 100% apelin; activation, % at 20 µM; 0.11% of 330,000 active; AID 2520;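 active = activation more than six SD over the plate average, tested at 20 µM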
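assay system = CHO-K1 APJ beta-arrestin complementation cell line | input = cell density 1000 per well | dosing = compound 20 µM once, DMSO 1% | timing = compound 90 min 25 °C, reagent 1 h | measured by = luminescence from split beta-galactosidase complementation, Galacton Star/Emerald II substrate | read-out basis = APJ agonist activity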
CCR6 antagonist = antagonists of human CCR6 receptor | inhibition, % at 20 µM | AID 493098 | 0.49% of 340,000 active | CHO-K1 CCR6 PathHunter beta-arrestin, luminescence, CCL20-stimulated;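 active = compounds whose inhibition of the agonist-driven luminescence signal at 20 µM reaches about 50%, limit read from the data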;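 note: cells stimulated with CCL20 at 14 nM final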
EBI2 conf = confirmation of human EBI2 receptor antagonists; EBI2 beta-arrestin luminescence, 7a,25-OHC antagonism; shares compounds with EBI2 antag; 29% of 2,400 active; AID 651997; inhibition, % at 5 µM;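 active = inhibition of at least 50%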
EBI2 agonist = counter-screen for EBI2 antagonists: EBI2 agonist activity; AID 652000; 2,400 tested, under 10 active; activation, % at 5 µM; EBI2-expressing cells, agonist mode, luminescence, 60 min; 0% vehicle, 100% 7α,25-dihydroxycholesterol control; shares compounds with EBI2 antag;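 active = activation of at least 50%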
bGal cs = inhibits E. coli beta-galactosidase, counter-screen for EBI2 antagonists; AID 652176; shares compounds with EBI2 antag; purified beta-galactosidase, luminescent Galacton Star, 15 min; inhibition, % at 5 µM; 1% of 2,400 active;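 active = replicate-average signal at least 3 plate SD below neutral wells, shown as high inhibition, flagging enzyme-inhibiting false positives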;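 note: higher means stronger loss of beta-gal luminescence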
Hits are given with their value; 0 = inactive; - = not tested or not shown. An excerpt weighted towards active compounds, which were near 1.5% of everything screened.

SMILES	APJ antag	CXCR6 block	EBI2 antag	APJ agonist	CCR6 antagonist	EBI2 conf	EBI2 agonist	bGal cs
CCCn1c(SCN2C(=O)c3ccccc3C2=O)nc2cc(Cl)ccc2c1=O	0	0	0	0	0	-	-	-
Cc1cc(S(=O)(=O)N(Cc2ccc(C(C)(C)C)cc2)Cc2cccs2)ccc1-n1cnnn1	0	0	48	0	0	0	0	0
COc1ccc(C(=O)/C=C/c2ccc(OC3CSC3)cc2)cc1OC	0	0	0	0	0	-	-	-
Cc1ccc(NC(=O)C2CCCN(C(=O)Nc3ccc(F)cc3)C2)cc1 (stereo not drawn)	0	0	0	0	0	-	-	-
CN(C)c1ccc(C(=O)C=Cc2ccc([N+](=O)[O-])cc2)cc1	-	0	53	-	-	0	0	0
CC(=O)c1sc2nc(-c3cccs3)ccc2c1N	0	0	0	0	0	-	-	-
CN(C)CCCN(C(=O)CCSc1ccccc1)c1nc2cc3c(cc2s1)OCO3	0	0	0	0	0	-	-	-
CC(=O)Nc1ccc(NC(=O)CN(C)S(=O)(=O)c2ccc3nc(C)sc3c2)cc1	0	0	0	0	0	-	-	-
CN1CCN(C(=O)CSc2ccc(Cl)cc2)CC1	0	0	47	0	0	0	0	0
CN1CCC(N(C)S(=O)(=O)c2ccc(NC(=O)COc3ccc(F)cc3)cc2)CC1	0	0	0	0	0	-	-	-
CC(C)(C)NC(=O)c1cc([N+](=O)[O-])ccc1N1CCCCC1	-	0	57	-	0	0	0	0
O=C(COC(=O)CSc1ccc2ccccc2c1)Nc1ccccc1OC(F)F	0	0	0	0	0	-	-	-
Cn1c(C(=O)N2CCN(c3ccccc3)CC2)cc2cc(Cl)ccc21	0	0	44	0	0	0	0	0
COc1cc(Br)c(/C=C/c2ccc3cccc(O)c3n2)cc1OC	0	0	0	0	0	-	-	-
O=C(CN(Cc1ccco1)C(=O)CNS(=O)(=O)c1ccccc1)NCc1ccc(F)cc1	0	0	0	0	0	-	-	-
OCCNCCNCc1ccccc1OCc1ccccc1	0	0	0	0	0	-	-	-
Cc1ccc(S(=O)(=O)N2CCN(C(=O)CCCOc3ccc(Cl)cc3C)CC2)cc1	0	0	79	0	0	0	0	0
O=C(/C=C/c1ccc(OC2CSC2)cc1)c1ccc(Cl)cc1	0	0	43	0	0	0	0	0
CSc1ncc(Cl)c(C(=O)Nc2ccc(S(=O)(=O)Nc3nccc(C)n3)cc2)n1	0	0	0	0	0	-	-	-
Cc1sc(NC(=O)c2ccco2)c(CN2CCN(c3ccccc3)CC2)c1C	0	0	40	0	0	0	0	0
Cc1cccc(C(=O)Nc2ccnc(-c3ccncc3)n2)c1	0	0	0	0	0	-	-	-
COc1cc(C#Cc2c(-c3cncn3C)n(C)c3ccc(-c4ccc(OC)nc4)cc23)cc(OC)c1	0	0	0	0	0	-	-	-
CC(C)Cn1c(N2CCN(CC(=O)Nc3ccc(Cl)cc3)CC2)nc2ccccc21	0	0	74	0	0	0	0	0
FC(F)(F)Oc1ccccc1C(c1nnnn1-c1ccc2c(c1)OCCO2)N1CCN(C/C=C/c2ccccc2)CC1 (stereo not drawn)	-	0	81	-	-	56	0	0
O=C(CCCN1C(=O)/C(=C/c2cccs2)SC1=S)NNC(=O)c1ccc(F)cc1	0	0	63	0	0	0	0	0
SMILES	APJ antag	CXCR6 block	EBI2 antag	APJ agonist	CCR6 antagonist	EBI2 conf	EBI2 agonist	bGal cs
CC(C)N1CCCC(CNC(=O)CCc2nnc(CCCCc3ccccc3)o2)C1 (stereo not drawn)	0	0	0	0	0	-	-	-
O=[N+]([O-])c1cc(S(=O)(=O)Nc2ccccc2)ccc1Nc1ccccc1	-	0	0	-	0	-	-	-
CC[C@]1(c2ccccc2)C(=O)N(C(=O)OC)N1C(=O)OC	0	0	0	0	0	-	-	-
Cc1ccc2oc(=O)c3cnn(CC(=O)N(CCC(C)C)Cc4ccco4)c3c2c1	0	0	86	0	0	76	0	0
Fc1ccc2c(c1)C(c1ccc(N3CCOCC3)cc1)=NNC(c1cccs1)=N2	0	0	0	0	0	-	-	-
COc1cc(C=C2C(=O)OC(c3ccccc3)OC2=O)cc(Br)c1O (stereo not drawn)	0	0	0	0	0	-	-	-
COc1ccccc1C(=O)O/N=C(\N)c1ccccc1Cl	0	0	0	0	0	-	-	-
Cc1ccc(/C=C/C(=O)Nc2ccc(O)c3c(=O)cc(-c4ccccc4Cl)oc23)cc1	0	0	44	0	0	0	0	0
COc1ccc(C(=O)C2CCN(C(=O)Nc3ccc(C)cc3)CC2)cc1	0	0	49	0	0	0	0	0
Cc1sc(NC(=O)c2ccco2)c(CN2CCCCC2)c1C	0	0	0	0	0	-	-	-
COc1cc2cc(C(c3nnnn3C3CCCCC3)N(C)C3CCCCC3)c(=O)[nH]c2cc1OC (stereo not drawn)	0	0	36	0	0	0	0	0
O=C(/C=C/c1ccc(Cl)cc1)NCCSc1ccccc1	0	0	60	0	0	0	0	0
O=C(Cn1cccc1C(=O)c1ccccc1)NCCc1ccccc1	0	0	0	0	0	-	-	-
COc1ccccc1N1CCN(C(=O)c2cc(-c3cccc(Cl)c3)on2)CC1	0	0	72	0	0	0	0	0
COc1ccc(OCC(O)COc2ccc(OC)cc2)cc1	0	0	71.5	0	0	60.2	0	0
COc1ccc(-c2c(C)nn3c(-c4ccccc4)cc(C)nc23)cc1	0	0	0	0	0	-	-	-
Cc1ccc(SCC(=O)N2CCN(S(=O)(=O)c3cccs3)CC2)cc1	0	0	76	0	0	0	0	0
Cc1cccc(OCc2nnc(SCC(=O)N3c4ccccc4CCc4ccccc43)o2)c1	0	0	52	0	0	0	0	0
CCCCN(Cc1ccco1)C(=O)Cn1ncc2c(=O)oc3ccc(C)cc3c21	0	0	86	0	0	0	0	0
Cc1ccc(NS(=O)(=O)c2ccc(NC(=O)CN(c3cc([N+](=O)[O-])ccc3C)S(C)(=O)=O)cc2)c(C)c1	0	0	75.2	0	0	0	0	0
O=C(Nc1ccc2ccccc2c1)N1CCCN(CCOc2ccccc2)CC1	0	0	0	0	0	-	-	-
N#Cc1c(SCC(N)=O)nsc1SCc1ccc(Cl)cc1	0	0	0	0	0	-	-	-
Cc1ccc(/C=N/NC(=S)NC(C)C)o1	0	0	0	0	0	-	-	-
Cc1ccc(S(=O)(=O)N2CCN(C(=O)c3ccc(-n4cncn4)c([N+](=O)[O-])c3)CC2)c(C)c1	-	0	64	-	-	0	0	0
NCCNc1ccc([N+](=O)[O-])c(Sc2nc3ccccc3[nH]2)c1	0	0	0	0	0	-	-	-
